An excerpt weighted towards active compounds, which were near 3% of everything screened.
TRPC4 agonist: opens the mouse TRPC4 cation channel; HEK293 TRPC4beta/mu-opioid, Fluo4 calcium fluorescence; hits give high values; B-score at 10 µM; Q9QUQ5; hit rate 0.49% among 310,000;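 active = B-score above 5 SD of library B-scores, and initial fluorescence ratio not above library mean plus 5 SD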;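 also: positive B-score marks a calcium rise read as TRPC4 activation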
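Assay system: HEK293 cells stably co-expressing mouse TRPC4beta and mu-opioid receptor / Timing: Fluo4 dye loading 45 min at room temperature, 110 s recording / Signal: Fluo4 calcium-sensitive dye fluorescence, kinetic, 1 Hz baseline / Read-out: integrated baseline-normalised fluorescence ratio, converted to per-well B score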
TRPC6 activator: activators of mouse TRPC6 channel; HEK293-TRPC6 membrane potential dye fluorescence; hits give high values; B-score at 10 µM; hit rate 0.13% among 310,000;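 active = B-score of the integrated fluorescence ratio above library mean plus 3 SD, and starting fluorescence ratio within library mean plus 5 SD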;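 also: higher score means more depolarization so channel activation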
Kir21 block: blocks the mouse Kir2.1 inward-rectifier potassium channel | AID 1672 | hit rate 0.85% among 310,000 | HEK293-Kir2.1, FluxOR thallium flux fluorescence; hits give low values | B-score at 10 µM | P35561;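 active = fluorescence ratio B-score at or below minus 3 SD of library scores, with starting-brightness B-score within 2 SD, cut at about -4.2 in these data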;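 also: channel flux triggered by added potassium and thallium sulfate stimulus; B-score of peak minus minimum fluorescence over baseline after thallium stimulus; more negative B-score means stronger Kir2.1 block with less thallium influx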
Target sequence (P35561 whole entry, looked up): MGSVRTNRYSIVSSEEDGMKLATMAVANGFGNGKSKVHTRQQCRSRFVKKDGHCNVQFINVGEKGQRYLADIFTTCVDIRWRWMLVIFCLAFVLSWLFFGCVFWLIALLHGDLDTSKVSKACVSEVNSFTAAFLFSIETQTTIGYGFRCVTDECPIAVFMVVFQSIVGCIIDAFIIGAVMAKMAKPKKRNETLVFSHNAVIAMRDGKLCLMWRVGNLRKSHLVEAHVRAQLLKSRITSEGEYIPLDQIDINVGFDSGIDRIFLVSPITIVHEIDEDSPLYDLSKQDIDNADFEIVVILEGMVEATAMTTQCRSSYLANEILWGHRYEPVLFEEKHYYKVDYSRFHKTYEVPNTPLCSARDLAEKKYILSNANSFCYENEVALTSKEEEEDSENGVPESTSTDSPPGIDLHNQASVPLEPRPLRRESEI
TRPC4 inh: blocks the mouse TRPC4 cation channel. B-score at 10 µM. hit rate 0.39% among 300,000. HEK293 TRPC4beta/mu-opioid, DAMGO-evoked Fluo4 calcium flux; hits give low values;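 active = B-score over 3 SD under the library average, no early fluorescence shift, positive overall ratio signal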
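Assay system – HEK293 line stably carrying TRPC4beta and mu-opioid receptor · Doses – single dose · Detection – Fluo4 calcium-dye fluorescence, kinetic read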
TRPC6 inh: inhibitors of mouse TRPC6 channel; AID 2553; B-score at 10 µM; HEK293-TRPC6, membrane potential dye, ACh-evoked depolarization; hits give low values; Q61143; hit rate 1.1% among 310,000;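 active = B-score under library mean minus 3 SD, initial fluorescence not abnormally high, positive integrated signal ratio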;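 also: B-score derived from integrated fluorescence ratio over the kinetic read; more negative B-score means stronger inhibition of depolarization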
TRPC4 potent: allosterically enhances the mouse TRPC4 cation channel; HEK293 TRPC4beta/mu-opioid, DAMGO EC20, Fluo-4 Ca2+ flux; hits give high values; hit rate 0.42% among 310,000; B-score at 10 µM; AID 2227;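 active = B-score of calcium response area above 5 SD of library B-scores, with initial fluorescence ratio within 5 SD of library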;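 also: B-score of integrated fluorescence ratio over time as area under calcium response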
Starred values were filed as active, the others as inactive; i = inactive.

SMILES	TRPC4 agonist	TRPC6 activator	Kir21 block	TRPC4 inh	TRPC6 inh	TRPC4 potent
Cn1c(CN2CCN(c3cccc(Cl)c3)CC2)nc2ccccc21	84*	i	-1.7	i	i	i
Clc1ccc(Cn2c(-c3cccnc3Cl)nc3ccccc32)cc1	i	i	-5.3*	i	i	i
O=C1c2ccc(Oc3ccc4c(c3)C(=O)N(CCCO)C4=O)cc2C(=O)N1CCCO	71*	i	0.34	i	i	i
CCC(=O)N1CCc2cc(S(=O)(=O)NCCN3CCCCC3CC)ccc21 (stereo not drawn)	i	i	0.11	-9*	i	i
CCCCOC(=O)N1CCOCCOCCOCC1	i	i	-4.7*	i	i	i
Cc1c([N+](=O)[O-])cnc(Sc2ccccc2)c1[N+](=O)[O-]	i	i	-1.2	i	i	i
OC(CNCc1cccc(Cl)c1)c1ccccc1 (stereo not drawn)	i	i	-0.42	i	i	i
C1CCC(C(CC2CCCCN2)C2CCCCC2)CC1 (stereo not drawn)	i	i	-7.5*	i	i	i
CCc1cc2c(CN(C)Cc3ccccc3F)cc(=O)oc2cc1O	i	i	-5.9*	i	i	i
O=C(CCc1ccccc1)NNC(=S)NC(=O)c1ccc(Cl)cc1	211*	i	2.2	i	i	i
COc1cccc(-n2c(CCn3nc(C)c([N+](=O)[O-])c3C)n[nH]c2=S)c1	i	i	-0.3	i	i	i
Cc1cc(N2CCCC2)c(F)cc1/C=C\[N+](=O)[O-]	i	i	-7.7*	i	i	i
CCNc1nc(OC)nc(N2CCC(Cc3ccccc3)CC2)n1	i	i	-0.68	i	i	i
CSc1nsc(SCC(=O)Nc2ccc(C(N)=O)cc2)n1	i	i	1.6	i	i	i
Cc1ccc(N(C)S(=O)(=O)c2csc(C(N)=O)c2)cc1C	i	i	-2	i	i	i
Cc1cccc(Nc2nc(NCc3ccco3)nc(N)c2[N+](=O)[O-])c1	i	i	0.32	i	i	i
COc1cccc(OC)c1OCCCc1c(C)n[nH]c1C	i	i	0.02	i	i	i
CCN(CC)CCn1c(=N)n(CC(O)COc2cccc(C)c2)c2ccccc21 (stereo not drawn)	i	i	-7.9*	-5*	i	i
C=CCn1c(CCNC(=O)C(C)(C)C)nc2ccccc21	146*	i	-0.02	i	i	i
Cc1ccc(N2NC(=O)/C(=C\c3cc4c(cc3[N+](=O)[O-])OCO4)C2=O)cc1C	i	i	-6.5*	i	i	i
COc1ccc(C(=O)NN2CCOCC2)cc1	i	i	2	i	i	i
OCC1CCN(Cc2cn(Cc3ccccc3)nc2-c2cc3ccccc3o2)CC1	56*	i	-3.3	i	i	i
CC1(C)C(=O)CC[C@]2(C)C3C(=O)C=C4[C@H]5C[C@@](C)(C(=O)O)CC[C@]5(C)CC[C@]4(C)[C@]3(C)CC[C@@H]12 (stereo partly drawn)	i	i	1.3	i	i	i
CN1c2ccccc2C(C)(C)[C@]12C=Cc1cc(O)ccc1O2	i	i	-5.9*	i	i	i
Clc1ccc(CSc2nnc(-c3cccnc3)n2Cc2ccco2)c(Cl)c1	i	i	-4.3*	i	i	i
SMILES	TRPC4 agonist	TRPC6 activator	Kir21 block	TRPC4 inh	TRPC6 inh	TRPC4 potent
CC(=C1C(=O)c2ccccc2C1=O)N1CCN(C/C=C/c2ccccc2)CC1	49*	i	-0.02	i	i	i
Cc1ccsc1C(C(=O)NC(C)(C)C)N(Cc1ccco1)C(=O)c1csnn1 (stereo not drawn)	i	i	-0.5	i	i	i
CCCOc1ncnc2c1[nH]c1ccccc12	i	i	0.57	i	i	i
COc1ccc(C(=O)C2CCCN(Cc3cccn3-c3nccs3)C2)cc1F (stereo not drawn)	i	i	-1.4	i	i	i
Nc1ccc(C(=O)N/N=C/c2cccc(Oc3ccccc3)c2)cc1	i	i	-11*	i	i	i
CCn1c(=O)[nH]c(=O)c2c(N)c(C(=O)c3cc(F)ccc3F)sc21	i	i	-0.16	i	i	10*
CCc1cc2c(CN3CCN(C)CC3)cc(=O)oc2cc1O	51*	i	-1.6	i	i	i
CC(C)(C)OC(=O)N1CCC[C@H]1c1nnc(SCc2cccc(Cl)c2)o1	i	i	-8.6*	i	i	i
COc1ccc(Cl)cc1S(=O)(=O)N(C)CC(=O)N1CCOCC1	i	i	0.83	i	i	i
COc1ccc(-c2csc(NC(=O)Cc3cccc4ccccc34)c2C(=O)O)cc1	i	i	-0.16	-7*	i	i
Cn1c(=O)c2c(nc(SCc3cccnc3)n2Cc2ccc(F)cc2)n(C)c1=O	i	i	1.3	-5*	i	i
CC1(C)C(CSc2nc3ccccc3[nH]2)C1(Cl)Cl (stereo not drawn)	i	i	-0.67	i	i	i
Cc1nn(C(C)C(=O)NCCCN(Cc2ccccc2)C(C)C)c(=O)c2c1sc1ccccc12 (stereo not drawn)	i	i	-0.31	i	i	i
Cc1ccc(C)c(NC(=S)NCC(c2ccccc2)N(C)C)c1 (stereo not drawn)	180*	i	-0.33	i	i	i
COc1ccccc1Nc1nc(N)nc(CN2CCOCC2)n1	i	i	0.57	i	i	i
COc1ccc(C(=O)NNC(=S)NC(=O)C(C)(C)C)cc1	225*	i	1.7	i	i	i
S=c1[nH]nc(COc2ccc(Cl)cc2Cl)n1-c1ccccc1	54*	i	0.19	i	i	i
CNS(=O)(=O)c1cc(NC(=O)c2cncn2-c2ccccc2)ccc1C	i	i	-0.46	i	i	i
CCOC(=O)C[C@H]1c2cc(F)ccc2S(=O)(=O)N1c1ccccc1	i	i	-5*	i	i	i
CC1CN(C(=O)CCC(=O)N2CCOCC2)c2ccccc2O1 (stereo not drawn)	i	i	0.01	i	i	i
COc1cc(C)c(S(=O)(=O)N2CCCC2)cc1C	i	i	0.89	i	i	i
CCOC(=O)c1ccccc1NC(=O)CSc1nc2[nH]ncc2c(=O)[nH]1	i	i	-1.2	i	i	i
